Results from ChEMBL document CHEMBL1122109, “Monophenolic octahydrobenzo[f]quinolines: central dopamine- and serotonin-receptor stimulating activity” (1982).
The source made the active and inactive calls. The rule behind the calls is not given here.

What was measured:
[1] = organism: Rattus norvegicus; assay: ED50 value was measured as dose required to produce a half-maximal reduction of Dopa accumulation in limbic area of reserpinized rat brain.; format: functional
[2] = organism: Rattus norvegicus; assay: Percent reduction of hemispheres in cortex was measured in the brain of reserpinized rats; I is Inactive, no significant effect at doses approximately 40 times the ED50 for Dopa accumulation; format: functional, organism-based
[3] = organism: Rattus norvegicus; assay: ED50 value was measured as dose required to produce a half-maximal reduction of Serotonin (5-HTP) accumulation in limbic area of reserpinized rat brain; I is Inactive, no significant effect at doses approximately 40 times the ED50 for Dopa accumulation; format: functional, organism-based
[4] = organism: Rattus norvegicus; assay: ED50 value was measured as dose required to produce a half-maximal reduction of Dopa accumulation in the striatum of reserpinized rat brain.; format: functional
[5] = organism: Rattus norvegicus; assay: ED50 value was measured as dose required to produce a half-maximal reduction of Serotonin (5-HTP) accumulation in striatum of reserpinized rat brain; I is Inactive, no significant effect at doses approximately 40 times the ED50 for Dopa accumulation; format: functional, organism-based
[6] = organism: Rattus norvegicus; assay: Motor activity was measured in the reserpinized rats as counts/60 min.; format: functional
Method in brief: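 Male Sprague-Dawley rats (200-300 g) received reserpine 10 mg/kg ip 6 h before testing and DL-α-methyl-p-tyrosine methyl ester HCl 250 mg/kg ip 1 h before. Test drug was given sc in the neck: trans derivatives at 1 mg/kg (3100 nmol/kg), cis at 10 mg/kg (31000 nmol/kg), n = 4. Rats were placed singly in motility meters immediately and activity recorded for 60 min; means ± SEM.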

[7] = organism: Rattus norvegicus; assay: Percent reduction of hemispheres in cortex was measured in the brain of reserpinized rats.*: No significant effect at doses approximately 40 times the ED50; I is Inactive, no significant effect at doses approximately 40 times the ED50 for Dopa ac cumulation; format: functional, organism-based
[8] = test system: Rattus norvegicus; assay: ED50 value was measured as dose required to produce a half-maximal reduction of Serotonin (5-HTP) accumulation in limbic area of reserpinized rat brain; I is Inactive at 2800 nmol/kg; format: functional, organism-based
[9] = organism: Rattus norvegicus; assay: ED50 value was measured as dose required to produce a half-maximal reduction of Serotonin (5-HTP) accumulation in striatum of reserpinized rat brain; I is Inactive, no significant effect at doses approximately 10 times the ED50 for Dopa accumulation; format: functional, organism-based
[10] = organism: Rattus norvegicus; assay: Percent reduction of hemispheres in cortex was measured in the brain of reserpinized rats; I is Inactive, no significant effect at doses approximately 10 times the ED50 for Dopa accumulation; format: functional, organism-based
[11] = test system: Rattus norvegicus; assay: ED50 value was measured as dose required to produce a half-maximal reduction of Dopa accumulation in the striatum of reserpinized rat brain; I is Inactive at 2800 nmol/kg; format: functional, organism-based
[12] = test system: Rattus norvegicus; assay: ED50 value was measured as dose required to produce a half-maximal reduction of Serotonin (5-HTP) accumulation in striatum of reserpinized rat brain; I is Inactive at 2800 nmol/kg; format: functional, organism-based
[13] = organism: Rattus norvegicus; assay: ED50 value was measured as dose required to produce a half-maximal reduction of Serotonin (5-HTP) accumulation in limbic area of reserpinized rat brain; I is Inactive, no significant effect at doses approximately 10 times the ED50 for Dopa accumulation; format: functional, organism-based
[14] = test system: Rattus norvegicus; assay: ED50 value was measured as dose required to produce a half-maximal reduction of Dopa accumulation in limbic area of reserpinized rat brain; I is Inactive at 2800 nmol/kg; format: functional, organism-based
[15] = test system: Rattus norvegicus; assay: Percent reduction of hemispheres in cortex was measured in the brain of reserpinized rats; I is Inactive at 2800 nmol/kg; format: functional, organism-based
[16] = test system: Rattus norvegicus; assay: ED50 value was measured as dose required to produce a half-maximal reduction of Serotonin (5-HTP) accumulation in limbic area of reserpinized rat brain; I is Inactive at 45000 nmol/kg; format: functional, organism-based
[17] = test system: Rattus norvegicus; assay: ED50 value was measured as dose required to produce a half-maximal reduction of Dopa accumulation in the striatum of reserpinized rat brain; Maximal reduction of Dopa could not be obtained. 60% reduction from control level at 12500 nmol/Kg; format: functional, organism-based
[18] = test system: Rattus norvegicus; assay: Percent reduction of hemispheres in cortex was measured in the brain of reserpinized rats.*: No significant effect at doses approximately 40 times the ED50; IA is Inactive at 45000 nmol/kg; format: functional, organism-based
[19] = test system: Rattus norvegicus; assay: ED50 value was measured as dose required to produce a half-maximal reduction of Serotonin (5-HTP) accumulation in striatum of reserpinized rat brain; I is Inactive at 45000 nmol/kg; format: functional, organism-based
[20] = test system: Rattus norvegicus; assay: ED50 value was measured as dose required to produce a half-maximal reduction of Dopa accumulation in limbic area of reserpinized rat brain; Maximal reduction of Dopa could not be obtained. 40% reduction from control level at 12500 nmol/Kg; format: functional, organism-based
[21] = test system: Rattus norvegicus; assay: Percent reduction of hemispheres in cortex was measured in the brain of reserpinized rats; I is Inactive at 11300 nmol/Kg; format: functional, organism-based
[22] = test system: Rattus norvegicus; assay: ED50 value was measured as dose required to produce a half-maximal reduction of Serotonin (5-HTP) accumulation in limbic area of reserpinized rat brain; I is Inactive at 11300 nmol/Kg; format: functional, organism-based
[23] = test system: Rattus norvegicus; assay: ED50 value was measured as dose required to produce a half-maximal reduction of Serotonin (5-HTP) accumulation in striatum of reserpinized rat brain; I is Inactive at 11300 nmol/Kg; format: functional, organism-based
[24] = organism: Rattus norvegicus; assay: Percent reduction of hemispheres in cortex was measured in the brain of reserpinized rats.*: No significant effect at doses approximately 40 times the ED50; format: functional
[25] = organism: Rattus norvegicus; assay: ED50 value was measured as dose required to produce a half-maximal reduction of Serotonin (5-HTP) accumulation in striatum of reserpinized rat brain; format: functional
[26] = organism: Rattus norvegicus; assay: ED50 value was measured as dose required to produce a half-maximal reduction of Serotonin (5-HTP) accumulation in limbic area of reserpinized rat brain; format: functional
[27] = organism: Rattus norvegicus; assay: ED50 value was measured as dose required to produce a half-maximal reduction of Dopa accumulation in limbic area of reserpinized rat brain; I is Inactive, no significant effect at doses approximately 10 times the ED50 for Dopa accumulation; format: functional, organism-based
[28] = organism: Rattus norvegicus; assay: ED50 value was measured as dose required to produce a half-maximal reduction of Dopa accumulation in the striatum of reserpinized rat brain; I is Inactive, no significant effect at doses approximately 10 times the ED50 for Dopa accumulation; format: functional, organism-based
[29] = test system: Rattus norvegicus; assay: ED50 value was measured as dose required to produce a half-maximal reduction of Dopa accumulation in limbic area of reserpinized rat brain; I is Inactive at 500 nmol/kg; format: functional, organism-based
[30] = test system: Rattus norvegicus; assay: ED50 value was measured as dose required to produce a half-maximal reduction of Dopa accumulation in the striatum of reserpinized rat brain; I is Inactive at 500 nmol/kg; format: functional, organism-based
[31] = organism: Rattus norvegicus; assay: ED50 value was measured as dose required to produce a half-maximal reduction of Dopa accumulation in limbic area of reserpinized rat brain; I is Inactive, no significant effect at doses approximately 40 times the ED50 for Dopa accumulation; format: functional, organism-based
[32] = organism: Rattus norvegicus; assay: ED50 value was measured as dose required to produce a half-maximal reduction of Dopa accumulation in the striatum of reserpinized rat brain; I is Inactive, no significant effect at doses approximately 40 times the ED50 for Dopa accumulation; format: functional, organism-based
[33] = organism: Rattus norvegicus; assay: ED50 for 5-HTP in cortex hemispheres was measured in the brain of reserpinized rats.
[34] = Rattus norvegicus, Brain, read-out: ED50
[35] = Rattus norvegicus, Striatum, read-out: ED50

Compound	ED50 [1, 34]	Hemispheres reduction [2]	ED50 [3]	ED50 [4, 35]	ED50 [5]	Motor activity [6]	also measured
CCCN1CCCC(c2cccc(O)c2)C1 (configuration not stated)	3.6 µmol/kg	inactive	inactive	3.6 µmol/kg	inactive	–	–
CCCN(CCC)C1CCc2ccc(O)cc2C1 (configuration not stated)	0.027 µmol/kg	inactive	inactive	0.03 µmol/kg	inactive	–	–
CCCN(CCC)[C@@H]1CCc2ccc(O)cc2C1	0.18 µmol/kg	–	–	0.17 µmol/kg	–	–	–
CCCCN1CCCC2c3cccc(O)c3CCC21 (configuration not stated)	0.08 µmol/kg	–	inactive	0.07 µmol/kg	inactive	418	Hemispheres reduction [7]: inactive
CCCN1CCCC2c3ccc(O)cc3CCC21 (configuration not stated)	0.54 µmol/kg	–	–	0.53 µmol/kg	–	179	ED50 [8]: inactive; ED50 [9]: inactive; Hemispheres reduction [10]: inactive; ED50 [11]: inactive; ED50 [12]: inactive; ED50 [13]: inactive; ED50 [14]: inactive; Hemispheres reduction [15]: inactive
CCCN1CCCC2c3cccc(O)c3CCC21 (stereo in doubt; 6) [listing 1 of 2 here]	–	–	–	–	–	17	–
CCCN1CCCC2c3cccc(O)c3CCC21 (stereo in doubt; 6) [listing 2 of 2 here]	–	–	–	–	–	–	ED50 [16]: inactive; ED50 [17]: Weak activity; Hemispheres reduction [18]: inactive; ED50 [19]: inactive; ED50 [20]: Weak activity
CCCN1CCCC2c3cccc(O)c3CCC21 (stereo in doubt; 7) [listing 1 of 2 here]	0.13 µmol/kg	–	–	0.13 µmol/kg	–	327	–
CCCN1CCCC2c3cccc(O)c3CCC21 (stereo in doubt; 7) [listing 2 of 2 here]	–	inactive	inactive	–	inactive	–	–
CCCN1CCCC2c3cc(O)ccc3CCC21 (stereo in doubt; 8) [listing 1 of 2 here]	–	–	–	–	–	–	ED50 [1]: 2000 nM/kg; ED50 [4]: 3400 nM/kg
CCCN1CCCC2c3cc(O)ccc3CCC21 (stereo in doubt; 8) [listing 2 of 2 here]	–	–	–	–	–	–	Hemispheres reduction [21]: inactive; ED50 [22]: inactive; ED50 [23]: inactive
CCCN1CCCC2c3cc(O)ccc3CCC21 (stereo in doubt; 9) [listing 1 of 2 here]	–	–	–	–	–	365	ED50 [1]: 8 nM/kg; ED50 [4]: 12 nM/kg
CCCN1CCCC2c3cc(O)ccc3CCC21 (stereo in doubt; 9) [listing 2 of 2 here]	–	inactive	inactive	–	inactive	–	–
CCCN1CCCC2c3c(O)cccc3CCC21 (stereo in doubt; 17) [listing 1 of 2 here]	–	–	–	–	–	–	Hemispheres reduction [24]: 4500; ED50 [25]: 3400 nM/kg; ED50 [26]: 3400 nM/kg
CCCN1CCCC2c3c(O)cccc3CCC21 (stereo in doubt; 17) [listing 2 of 2 here]	–	–	–	–	–	–	ED50 [27]: inactive; ED50 [28]: inactive
CCCN1CCCC2c3c(O)cccc3CCC21 (stereo in doubt; 18) [listing 1 of 2 here]	–	–	–	–	–	–	Hemispheres reduction [24]: 160; ED50 [25]: 180 nM/kg; ED50 [26]: 230 nM/kg
CCCN1CCCC2c3c(O)cccc3CCC21 (stereo in doubt; 18) [listing 2 of 2 here]	–	–	–	–	–	–	ED50 [29]: inactive; ED50 [30]: inactive
CCCN(CCC)C1CCc2c(O)cccc2C1 (configuration not stated) [5-OH-DPAT]	0.011 µmol/kg	inactive	inactive	0.009 µmol/kg	inactive	688	–
CCCN(CCC)C1CCc2cccc(O)c2C1 (configuration not stated) [8-OH-DPAT]	–	–	–	–	–	–	ED50 [31]: inactive; ED50 [32]: inactive; ED50 [33]: 68 nmol/kg; ED50 [25, 35]: 0.045 µmol/kg; ED50 [26, 34]: 0.048 µmol/kg
CN1CCc2cccc3c2[C@H]1Cc1ccc(O)c(O)c1-3 [APOMORPHINE]	0.19 µmol/kg	inactive	–	0.22 µmol/kg	–	624	–
